According to ChEMBL document CHEMBL4732260, “Developing novel classes of protein kinase CK1δ inhibitors by fusing [1,2,4]triazole with different bicyclic heteroaromatic systems” (Eur J Med Chem, 2021):
The source made the active and inactive calls. No cut-off for these calls is given here.

Assays:
[1] = target: T1, Casein kinase I isoform delta (Homo sapiens, UniProt P48730); assay: Inhibition of recombinant human N-terminal GST-tagged CK1delta (1 to 294 residues) using casein as substrate measured after 60 mins in presence of ATP by Kinase-Glo reagent-based luminescence assay
Target sequence in this assay (P48730 whole entry, the tested form may be a part, canonical isoform): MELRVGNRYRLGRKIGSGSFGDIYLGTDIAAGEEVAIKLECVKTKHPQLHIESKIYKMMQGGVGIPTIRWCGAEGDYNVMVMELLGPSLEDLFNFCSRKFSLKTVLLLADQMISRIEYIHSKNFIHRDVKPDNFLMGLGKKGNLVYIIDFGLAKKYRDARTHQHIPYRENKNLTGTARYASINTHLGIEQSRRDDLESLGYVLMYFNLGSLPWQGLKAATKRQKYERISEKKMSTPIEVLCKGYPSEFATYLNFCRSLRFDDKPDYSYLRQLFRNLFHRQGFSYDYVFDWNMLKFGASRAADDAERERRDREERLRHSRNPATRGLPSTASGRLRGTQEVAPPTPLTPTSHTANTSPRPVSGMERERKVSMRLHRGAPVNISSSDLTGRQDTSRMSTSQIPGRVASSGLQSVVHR

[2] = target: T1, Casein kinase I isoform delta; assay: Inhibition of recombinant human N-terminal GST-tagged CK1delta (1 to 294 residues) at 40 uM using casein as substrate measured after 60 mins in presence of ATP by Kinase-Glo reagent-based luminescence assay relative to control
Target sequence in this assay (P48730 whole entry, looked up, the tested form may be a part, canonical isoform): as the sequence (P48730 whole entry, the tested form may be a part, canonical isoform) above

PBL [3] = assay: Cytotoxicity against human PBL cells assessed as inhibition of cell growth after 72 hrs by resazurin based assay
How it was run: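 Gradient-isolated PBL held overnight in RPMI-1640 with 10% FBS. Non-adherent resting cells (no PHA) at 5×10^5 cells/mL, exposed to compounds for 72 h. Viability read as resazurin fluorescence at 590 nm over 4 h.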

PBL [4] = assay: Cytotoxicity against PHA-stimulated human PBL assessed as inhibition of cell growth after 72 hrs by resazurin based assay
How it was run: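 PBL isolated from buffy coats by Lymphoprep density gradient, held overnight in RPMI-1640 with 10% FBS. Non-adherent cells at 5×10^5 cells/mL with 2.5 µg/mL PHA. 72 h compound exposure; viability by resazurin fluorescence at 590 nm over 4 h.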

[5] = target: T1, Casein kinase I isoform delta; assay: ATP competitive inhibition of recombinant human N-terminal GST-tagged CK1delta (1 to 294 residues) in presence of varying level of ATP by Kinase-Glo reagent-based luminescence assay
How it was run: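 Truncated enzyme (16 ng) in 50 mM HEPES pH 7.5, 1 mM EDTA, 1 mM EGTA, 15 mM Mg acetate with 0.1% casein; ATP in the added mix at 4, 40 or 400 µM (Fig. 8-B gives 2, 20, 200 µM). 60 min at 30 °C, then Kinase-Glo, luminescence read after 10 min at 25 °C. Activity is compared across ATP levels.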
Target sequence in this assay (P48730 whole entry, looked up, the tested form may be a part, canonical isoform): as the sequence (P48730 whole entry, the tested form may be a part, canonical isoform) above

[6] = target: T1, Casein kinase I isoform delta; assay: Binding affinity to wild-type human full length CSNK1D (M1 to K409 residues) expressed in bacterial expression system at 10 uM by Kinomescan method relative to control
How it was run: (§1)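 KINOMEscan competition binding across the CK1 isoform panel, compound at 10 µM. Reported as % binding relative to a […].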
Target sequence in this assay (P48730 whole entry, looked up, the tested form may be a part, canonical isoform): as the sequence (P48730 whole entry, the tested form may be a part, canonical isoform) above

Fibroblast = assay: Cytotoxicity against human fibroblast assessed as inhibition of cell growth after 72 hrs by resazurin based assay
How it was run: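 Normal adult fibroblasts grown in DMEM with 10% FBS, seeded at 2×10^4 cells per well. Compounds added after 24 h at several concentrations; viability read 72 h later by resazurin fluorescence at 590 nm over 4 h.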

[7] = target: T1, Casein kinase I isoform delta; assay: Inhibition of recombinant human full-length N-terminal GST-tagged CK1delta using casein as substrate measured after 10 mins in presence of ATP by Kinase-Glo reagent-based luminescence assay
How it was run: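 Full-length CK1δ at 26 nM with 0.1% casein and 4 µM ATP added, in 50 mM HEPES pH 7.5, 1 mM EDTA, 1 mM EGTA, 15 mM Mg acetate. Ten inhibitor concentrations from 100 to 0.026 µM. 10 min at 30 °C, Kinase-Glo stop, luminescence read after 10 min at 30 °C. IC50 given as mean ± standard error of three independent experiments.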
Target sequence in this assay (P48730 whole entry, the tested form may be a part, canonical isoform): as above

[8] = target: Casein kinase I isoform alpha (Homo sapiens) (UniProt P48729); assay: Binding affinity to wild-type human partial length CSNK1A1 (M1 to L301 residues) expressed in mammalian expression system at 10 uM by Kinomescan method relative to control; how it was run: as §1
[9] = target: Casein kinase I isoform gamma-1 (Homo sapiens) (UniProt Q9HCP0); assay: Binding affinity to wild-type human partial length CSNK1G1 (T15 to S353 residues) expressed in bacterial expression system at 10 uM by Kinomescan method relative to control; how it was run: as §1
[10] = target: Casein kinase I isoform gamma-3 (Homo sapiens) (UniProt Q9Y6M4); assay: Binding affinity to wild-type human full length CSNK1G3 (M1 to K447 residues) expressed in bacterial expression system at 10 uM by Kinomescan method relative to control; how it was run: as §1
[11] = target: T2, Casein kinase I isoform alpha-like (Homo sapiens) (UniProt Q8N752); assay: Binding affinity to wild-type human full length CSNK1A1L (M1 to N337 residues) expressed in bacterial expression system at 10 uM by Kinomescan method relative to control; how it was run: as §1
T2 sequence (whole entry): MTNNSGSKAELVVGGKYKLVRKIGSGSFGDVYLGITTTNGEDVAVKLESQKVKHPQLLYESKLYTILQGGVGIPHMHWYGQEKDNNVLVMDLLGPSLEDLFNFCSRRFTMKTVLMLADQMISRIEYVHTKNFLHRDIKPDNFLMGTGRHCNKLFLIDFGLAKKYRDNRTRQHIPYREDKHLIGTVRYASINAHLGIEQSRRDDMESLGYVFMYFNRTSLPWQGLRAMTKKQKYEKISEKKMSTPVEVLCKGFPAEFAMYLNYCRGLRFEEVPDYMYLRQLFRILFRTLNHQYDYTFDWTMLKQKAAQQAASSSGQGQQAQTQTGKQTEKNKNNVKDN

[12] = target: Casein kinase I isoform gamma-2 (Homo sapiens) (UniProt P78368); assay: Binding affinity to wild-type human full length CSNK1G2 (M1 to K415 residues) expressed in bacterial expression system at 10 uM by Kinomescan method relative to control; how it was run: as §1
[13] = target: Casein kinase I isoform epsilon (Homo sapiens, UniProt P49674); assay: Binding affinity to wild-type human full length CSNK1E (M1 to K416 residues) expressed in bacterial expression system at 10 uM by Kinomescan method relative to control; how it was run: as §1
Sequence of Casein kinase I isoform epsilon (P49674 whole entry, looked up, the tested form may be a part, canonical isoform): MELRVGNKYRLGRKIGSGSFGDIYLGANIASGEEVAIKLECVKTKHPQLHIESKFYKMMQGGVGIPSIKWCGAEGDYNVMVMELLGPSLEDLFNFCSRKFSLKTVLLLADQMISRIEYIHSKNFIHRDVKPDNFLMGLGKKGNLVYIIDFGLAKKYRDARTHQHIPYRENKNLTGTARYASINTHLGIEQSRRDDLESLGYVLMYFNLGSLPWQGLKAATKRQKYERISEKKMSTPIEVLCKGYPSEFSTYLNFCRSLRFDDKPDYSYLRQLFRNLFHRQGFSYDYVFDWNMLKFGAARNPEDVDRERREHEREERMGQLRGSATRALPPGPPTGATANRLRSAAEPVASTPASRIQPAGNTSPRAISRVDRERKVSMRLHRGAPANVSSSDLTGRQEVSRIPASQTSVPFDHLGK

Sequence of Casein kinase I isoform gamma-1 (Homo sapiens) (Q9HCP0 whole entry, looked up, the tested form may be a part, canonical isoform): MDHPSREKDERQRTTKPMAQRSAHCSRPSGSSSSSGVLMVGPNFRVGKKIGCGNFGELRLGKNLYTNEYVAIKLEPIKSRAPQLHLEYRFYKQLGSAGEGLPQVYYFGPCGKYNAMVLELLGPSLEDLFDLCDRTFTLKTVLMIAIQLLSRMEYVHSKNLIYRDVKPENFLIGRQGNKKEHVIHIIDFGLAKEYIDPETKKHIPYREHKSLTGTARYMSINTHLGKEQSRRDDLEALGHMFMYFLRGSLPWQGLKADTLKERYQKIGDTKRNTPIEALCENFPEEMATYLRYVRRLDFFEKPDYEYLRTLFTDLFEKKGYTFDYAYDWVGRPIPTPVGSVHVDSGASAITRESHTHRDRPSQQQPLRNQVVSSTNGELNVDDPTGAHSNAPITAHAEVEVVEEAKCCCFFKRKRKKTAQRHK
Sequence of Casein kinase I isoform gamma-2 (Homo sapiens) (P78368 whole entry, looked up, the tested form may be a part, canonical isoform): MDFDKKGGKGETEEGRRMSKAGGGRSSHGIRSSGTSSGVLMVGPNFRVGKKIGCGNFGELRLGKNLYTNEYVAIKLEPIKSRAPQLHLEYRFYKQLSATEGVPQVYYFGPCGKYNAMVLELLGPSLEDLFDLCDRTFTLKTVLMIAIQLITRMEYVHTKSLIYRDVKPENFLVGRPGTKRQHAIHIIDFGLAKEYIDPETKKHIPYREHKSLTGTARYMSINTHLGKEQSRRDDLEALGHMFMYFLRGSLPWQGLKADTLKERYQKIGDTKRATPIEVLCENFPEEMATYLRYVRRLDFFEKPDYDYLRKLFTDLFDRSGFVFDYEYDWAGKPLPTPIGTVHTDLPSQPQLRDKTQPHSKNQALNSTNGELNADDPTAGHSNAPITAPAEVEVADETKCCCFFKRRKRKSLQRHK
Sequence of Casein kinase I isoform gamma-3 (Homo sapiens) (Q9Y6M4 whole entry, looked up, the tested form may be a part, canonical isoform): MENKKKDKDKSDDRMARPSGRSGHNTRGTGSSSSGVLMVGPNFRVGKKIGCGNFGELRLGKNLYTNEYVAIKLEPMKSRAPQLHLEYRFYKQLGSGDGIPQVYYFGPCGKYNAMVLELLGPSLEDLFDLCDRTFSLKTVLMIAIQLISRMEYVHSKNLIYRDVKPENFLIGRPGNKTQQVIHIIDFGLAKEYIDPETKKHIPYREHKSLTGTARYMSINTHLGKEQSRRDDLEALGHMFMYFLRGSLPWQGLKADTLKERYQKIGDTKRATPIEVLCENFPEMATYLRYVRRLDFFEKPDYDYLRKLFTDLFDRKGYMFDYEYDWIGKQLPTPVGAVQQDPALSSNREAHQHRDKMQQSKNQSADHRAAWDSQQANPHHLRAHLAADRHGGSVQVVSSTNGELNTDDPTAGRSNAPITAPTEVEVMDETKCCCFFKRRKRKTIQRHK
Sequence of Casein kinase I isoform alpha (Homo sapiens) (P48729 2-337 limits assumed): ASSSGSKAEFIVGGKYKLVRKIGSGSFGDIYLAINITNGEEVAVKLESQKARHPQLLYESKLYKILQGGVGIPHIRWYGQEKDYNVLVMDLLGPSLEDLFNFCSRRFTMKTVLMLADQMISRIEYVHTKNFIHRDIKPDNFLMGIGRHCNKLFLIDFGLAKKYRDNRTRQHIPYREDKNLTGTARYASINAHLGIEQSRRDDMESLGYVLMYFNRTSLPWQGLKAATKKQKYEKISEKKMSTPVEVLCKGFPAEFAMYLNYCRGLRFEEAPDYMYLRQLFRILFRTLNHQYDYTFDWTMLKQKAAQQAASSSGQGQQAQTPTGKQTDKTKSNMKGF

| SMILES | IC50 [1] [nM] | inhibition [2] [%] | further results |
| --- | --- | --- | --- |
| NCCNC(=O)c1cnc(N)n2nc(-c3cccc(O)c3)nc12 | 1260 | 93 |  |
| CCNC(=O)c1cnc(N)n2nc(-c3cccc(O)c3)nc12 | 320 | 90.4 |  |
| CCOC(=O)c1cnc(N)n2nc(-c3cccc(N)c3)nc12 | 16600 | 66.8 |  |
| CCOC(=O)c1cnc(N)n2nc(-c3cc(O)cc(O)c3)nc12 | 480 | 97.8 |  |
| CCOC(=O)c1cnc(N)n2nc(-c3ccc(O)cc3)nc12 |  | 39.3 |  |
| CCOC(=O)c1cnc(N)n2nc(-c3cc(OC)cc(OC)c3)nc12 |  | 18.8 |  |
| COc1cc(OC)cc(-c2nc3cc(NCc4ccccc4)nc(N)n3n2)c1 |  | 19.4 |  |
| COc1cc(OC)cc(-c2nc3nc(NCc4cccc(C)c4)nc(N)n3n2)c1 |  | 13.9 |  |
| CCOC(=O)c1cnc(NCc2ccccc2)n2nc(-c3cccc(OC)c3)nc12 |  | 10.9 |  |
| CC(C)(C)OC(=O)NCCNC(=O)c1cnc(N)n2nc(-c3cc(O)cc(O)c3)nc12 | 5320 | 84.2 |  |
| CCOC(=O)c1cnc(N)n2nc(-c3cccc(F)c3)nc12 | 15200 | 53.7 |  |
| CCOC(=O)c1cnc(NCc2ccc(OC)c(OC)c2)n2nc(-c3ccccc3)nc12 |  | 35.7 |  |
| Nc1nc(NCc2ccccc2)cc2nc(-c3cc(O)cc(O)c3)nn12 | 740 | 80.2 |  |
| CCOC(=O)c1cnc(N)n2nc(-c3ccc(OC)cc3)nc12 |  | 50.3 |  |
| Cc1cccc(CNc2nc(N)n3nc(-c4cc(O)cc(O)c4)nc3n2)c1 | 530 | 79.7 |  |
| Nc1nc(NCc2ccccc2)nc2nc(-c3cc(O)cc(O)c3)nn12 | 180 | 85.3 | IC50 (PBL [3]): > 10 µM; IC50 (PBL [4]): > 10 µM; inhibition [5]: Active; Activity [6]: 14%; IC50 (Fibroblast): > 10 µM; IC50 [7]: 300 nM; Activity [8]: 3.2%; Activity [9]: 32%; Activity [10]: 14%; Activity [11]: 14%; Activity [12]: 20%; Activity [13]: 1.4% |
| NCCNC(=O)c1cnc(N)n2nc(-c3cc(O)cc(O)c3)nc12 | 210 | 93.6 |  |
| CCOC(=O)c1cnc(N)n2nc(-c3ccc(O)c(O)c3)nc12 | 4750 | 98 |  |
| CCOC(=O)c1cnc(N)n2nc(-c3ccc(F)cc3)nc12 |  | 44.7 |  |
| CCOC(=O)c1cnc(N)n2nc(-c3cccc(O)c3)nc12 | 2060 | 88.9 |  |
| COc1cc(O)cc(-c2nc3nc(NC4CCCCC4)nc(N)n3n2)c1 | 3300 | 68.6 |  |
| Nc1nc(NCc2ccccc2)nc2nc(-c3ccc(O)cc3)nn12 | 1320 | 70.4 |  |
| COc1cc(OC)cc(-c2nc3cc(N(C)C)nc(N)n3n2)c1 |  | 33.5 |  |
| CCOC(=O)c1cnc(N)n2nc(-c3cc4ccccc4[nH]3)nc12 |  | 22.4 |  |
| COc1cc(OC)cc(-c2nc3nc(NCc4ccc(Cl)cc4)nc(N)n3n2)c1 |  | 9.7 |  |

| SMILES | IC50 [1] [nM] | inhibition [2] [%] | further results |
| --- | --- | --- | --- |
| CCOC(=O)c1cnc(N)n2nc(C)nc12 | 15200 | 66.6 |  |
| CCOC(=O)c1cnc(NCc2ccccc2)n2nc(-c3cccc(O)c3)nc12 |  | 1.2 |  |
| CCOC(=O)c1cnc(N)n2nc(-c3ccc(OCc4ccccc4)cc3)nc12 |  | 39.7 |  |
| CCOC(=O)c1cnc(NCc2ccc(-c3ccccc3)cc2)n2nc(-c3cccc(OC)c3)nc12 |  | 17.5 |  |
| CCOC(=O)c1cnc(N)n2nc(C3CCCC3)nc12 | 12300 | 76.8 |  |
| Nc1nc(NCc2ccccc2)nc2nc(-c3cccc(O)c3)nn12 | 460 | 84.2 |  |
| CCOC(=O)c1cnc(N)n2nc(-c3ccccc3)nc12 | 8670 | 62.2 |  |
| Nc1nc(NCc2ccc(Cl)cc2)nc2nc(-c3cc(O)cc(O)c3)nn12 | 750 | 95.8 |  |
| Oc1cccc(-c2nc3nc(NCc4ccccc4)nc(NCc4ccccc4)n3n2)c1 |  | -8.5 |  |
| COc1cccc(-c2nc3nc(NCc4ccccc4)nc(N)n3n2)c1 |  | 18.1 |  |
| CCOC(=O)c1cnc(NC)n2nc(-c3cccc(O)c3)nc12 |  | 7.1 |  |
| CCOC(=O)c1cnc(N)n2nc(-c3ccncc3)nc12 | 20200 | 59.7 |  |
| CCNC(=O)c1cnc(N)n2nc(-c3cc(O)cc(O)c3)nc12 | 990 | 86.1 |  |
| Nc1nc(NCc2ccccc2)cc2nc(-c3cccc(O)c3)nn12 | 300 | 75.2 |  |
| Nc1nc(NCc2ccc(F)cc2)nc2nc(-c3cc(O)cc(O)c3)nn12 | 470 | 87 |  |
| CCOC(=O)c1cnc(N)n2nc(-c3cccc(OC)c3)nc12 | 25000 | 52 |  |
| CC(C)(C)OC(=O)NCCNC(=O)c1cnc(N)n2nc(-c3cccc(O)c3)nc12 |  | 16.8 |  |
| CCOC(=O)c1cnc(NCc2ccc(-c3ccccc3)cc2)n2nc(-c3cccc(O)c3)nc12 |  | 9 |  |
| CCOC(=O)c1cnc(NCc2ccc(OC)c(OC)c2)n2nc(-c3ccc(F)cc3)nc12 |  | 11.3 |  |
| COc1cc(OC)cc(-c2nc3nc(NCc4ccc(F)cc4)nc(N)n3n2)c1 |  | 10.5 |  |
| CCOC(=O)c1cnc(N)n2nc(-c3cccc([N+](=O)[O-])c3)nc12 |  | 21.6 |  |
| Nc1ncc(C(=O)O)c2nc(-c3cccc(O)c3)nn12 | 26700 | 75.8 |  |
| Nc1nc(NCc2ccccc2)nc2nc(-c3ccc(O)c(O)c3)nn12 | 910 | 93.8 |  |
| COc1cc(OC)cc(-c2nc3nc(NCc4ccccc4)nc(N)n3n2)c1 |  | 4.5 |  |
| Nc1nc(NC2CCCCC2)nc2nc(-c3cc(O)cc(O)c3)nn12 | 670 | 89.3 |  |
